Test results taken from ChEMBL document CHEMBL1143736, “Synthesis and antimycobacterial activity of 4-(5-substituted-1,3,4-oxadiazol-2-yl)pyridines” (Bioorg Med Chem, 2007).
In brackets after ≈: the same amount, converted by molar mass.

Tests used:
[1] = test system: Mycobacterium tuberculosis; test: Antimycobacterial activity against drug-sensitive Mycobacterium tuberculosis CIBIN 650 isolates; assay type: functional
Method in brief: (§1)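 Modified microplate Alamar Blue assay (MABA). Inoculum came from a log-phase culture matched to McFarland 1, diluted 1:50 in Middlebrook 7H9 to 6 × 10^6 CFU/mL, and prepared just before inoculation.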

[2] = test system: Mycobacterium tuberculosis; test: Antimycobacterial activity against Mycobacterium tuberculosis H37Rv; assay type: functional; method in brief: as §1
[3] = test system: Mycobacterium tuberculosis; test: Antimycobacterial activity against drug-sensitive Mycobacterium tuberculosis CIBIN 687 isolates; assay type: functional; method in brief: as §1
Vero = test: Cytotoxicity against Vero cells; assay type: cell-based; conditions: Chlorocebus sabaeus
Method in brief: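 Vero cells in DMEM with 10% FBS (1.5 × 10^5 cells/mL) grown 24 h at 36.5 °C, 5% CO2; medium renewed, compounds (DMSO stocks) added in triplicate at 100–0.390 µg/mL by two-fold serial dilution, 24 h. Cells trypsinized, trypan blue stained, 100 counted for % dead, corrected against untreated controls (2.5% DMSO); IC50 by probit; three independent experiments, mean ± SE.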

[4] = Toxicity against non-adherent human PBMC; assay type: cell-based
Method in brief: (§2)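 PBMC from one healthy volunteer, isolated at room temperature, in RPMI 1640 + 10% FBS at 1 × 10^6 cells/mL; compounds tested in quintuplicate, 24 h. Non-adherent cells taken with supernatant, adherent cells recovered with trypsin–EDTA, each fraction pelleted (600g, 5 min) and read separately; IC50 per fraction.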

[5] = Toxicity against adherent human PBMC; assay type: cell-based; method in brief: as §2
PBMC = test: Survival of adherent human PBMC at 100 ug/mL; assay type: functional; conditions: read-out: Survival
Method in brief: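 PBMC came from one healthy volunteer, isolated at room temperature, and were plated at 1 × 10^6 cells/mL in RPMI 1640 + 10% FBS. Compound was added in quintuplicate and incubated 24 h. Both fractions were pelleted at 600g for 5 min.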

Row | Structure (SMILES) | MIC [1] [µM] | MIC [2] [µM] | MIC [3] [µM] | IC50 (Vero) [µM] | IC50 [4] [µg/mL] | IC50 [5] [µg/mL] | viability at 100 µg/mL (PBMC) [%]
1 | Cc1nnc(-c2ccncc2)o1 | 49.7 (≈ 8.01 µg/mL) | 49.7 (≈ 8.01 µg/mL) | 6.21 (≈ 1 µg/mL) | – | – | – | –
2 | ClCc1nnc(-c2ccncc2)o1 | 41 (≈ 8.03 µg/mL) | 41 (≈ 8.03 µg/mL) | 41 (≈ 8.03 µg/mL) | 64.6 | – | – | –
3 | CCCCCCCCCCCCCCCc1nnc(-c2ccncc2)o1 | 0.09 (≈ 0.0322 µg/mL) | 0.35 (≈ 0.125 µg/mL) | 0.7 (≈ 0.25 µg/mL) | 95.5 | 15.8 (≈ 44.3 µM) | 125 (≈ 350 µM) | –
4 | c1cc(-c2nnc(-c3ccncc3)o2)ccn1 | 8.93 (≈ 2 µg/mL) | 8.93 (≈ 2 µg/mL) | 4.46 (≈ 1 µg/mL) | 92.4 | – | – | –
5 | CCCCCCCCCCCCCCCCCc1nnc(-c2ccncc2)o1 | 0.16 (≈ 0.0617 µg/mL) | 0.65 (≈ 0.251 µg/mL) | 0.65 (≈ 0.251 µg/mL) | 86.7 | 45.4 (≈ 118 µM) | 312 (≈ 810 µM) | –
6 | O=[N+]([O-])c1ccc(-c2nnc(-c3ccncc3)o2)cc1 | 29.9 (≈ 8.01 µg/mL) | 29.9 (≈ 8.01 µg/mL) | 29.9 (≈ 8.01 µg/mL) | – | – | – | –
7 | O=[N+]([O-])c1cc(-c2nnc(-c3ccncc3)o2)cc([N+](=O)[O-])c1 | 25.5 (≈ 8 µg/mL) | 25.5 (≈ 8 µg/mL) | 6.39 (≈ 2 µg/mL) | 77.1 | – | – | –
8 | CN(C)c1ccc(-c2nnc(-c3ccncc3)o2)cc1 | 30 (≈ 8 µg/mL) | 3.76 (≈ 1 µg/mL) | 3.76 (≈ 1 µg/mL) | 50.4 | – | – | –
9 | FC(F)(F)c1nnc(-c2ccncc2)o1 | 37.2 (≈ 8.01 µg/mL) | 37.2 (≈ 8.01 µg/mL) | 37.2 (≈ 8.01 µg/mL) | – | – | – | –
10 | O=[N+]([O-])c1ccccc1-c1nnc(-c2ccncc2)o1 | 7.46 (≈ 2 µg/mL) | 7.46 (≈ 2 µg/mL) | 3.73 (≈ 1 µg/mL) | 32.4 | – | – | –
11 | COc1cc(-c2nnc(-c3ccncc3)o2)cc(OC)c1OC | 7.06 (≈ 2.21 µg/mL) | 14.1 (≈ 4.42 µg/mL) | 3.53 (≈ 1.11 µg/mL) | 250 | – | – | –
12 | c1ccc(-c2nnc(-c3ccncc3)o2)cc1 | 8.97 (≈ 2 µg/mL) | 8.97 (≈ 2 µg/mL) | 4.48 (≈ 1 µg/mL) | 67.8 | – | – | –
13 | CN[C@@H]1[C@H](O[C@H]2[C@H](O[C@H]3[C@H](O)[C@@H](O)[C@H](N=C(N)N)[C@@H](O)[C@@H]3N=C(N)N)O[C@@H](C)[C@]2(O)C=O)O[C@@H](CO)[C@H](O)[C@H]1O (stereo in doubt) [STREPTOMYCIN] | 0.1 (≈ 0.0582 µg/mL) | 0.86 (≈ 0.5 µg/mL) | – | > 100 | – | – | –
14 | CC[C@@H](CO)NCCN[C@@H](CC)CO [ETHAMBUTOL] | – | 9.8 (≈ 2 µg/mL) | – | > 100 | – | – | –
15 | NNC(=O)c1ccncc1 [ISONIAZID] | 0.91 (≈ 0.125 µg/mL) | 0.44 (≈ 0.0603 µg/mL) | 0.91 (≈ 0.125 µg/mL) | 39.8 | 87.1 (≈ 635 µM) | > 100 | > 95
16 | CO[C@H]1/C=C/O[C@@]2(C)Oc3c(C)c(O)c4c(O)c(c(/C=N/N5CCN(C)CC5)c(O)c4c3C2=O)NC(=O)/C(C)=C\C=C\[C@H](C)[C@H](O)[C@@H](C)[C@@H](O)[C@@H](C)[C@H](OC(C)=O)[C@@H]1C [RIFAMPIN] | – | 0.07 (≈ 0.0576 µg/mL) | – | > 100 | – | – | –
